Bioassay records from PubChem BioAssay.
Shown are actives, neighbours in structure and some others; about 3.7% of the full set was active somewhere.
EBV gp42 block: inhibitors of Epstein-Barr virus glycoprotein 42; inhibition, % (tested at 21.74 µM); Fluorescence polarization binding assay, mP read-out; Q1HVG2; 220,000 compounds, 0.42% hits; in the data active = inhibition above about 50%
WT yeast gro inh: growth inhibition of WT yeast, mitochondrial fusion screen; inhibition, % at 10 µM; 190,000 compounds, 2.1% hits; AID 1362; mitochondrial fusion phenotypic screen, WT strain; in the data active = inhibition above about 58%; tested in S. cerevisiae
14-3-3 Bad PPI: disrupts binding of bovine 14-3-3 zeta to phospho-Bad peptide; inhibition, % at 21.7 µM; 220,000 compounds, 0.71% hits; AID 781; TR-FRET 14-3-3zeta/Dy647-pBad peptide displacement, 1 h; P63103;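 active = inhibition above about 70%, limit read from the data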;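 note: 0% = full 14-3-3 plus peptide FRET controls and 100% = background without 14-3-3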
eIF4E-4G inh: blocks eIF4E binding to eIF4G. P63073+Q04637. TR-FRET eIF4E-eIF4GI(517-606) binding, 2 h. inhibition, % at 21.7 µM. 220,000 compounds, 0.37% hits. AID 782;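 note: 0% = full FRET control wells and 100% = background wells lacking eIF4GI fragment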
Target sequence (P63073 whole entry, looked up, the tested form may be a part): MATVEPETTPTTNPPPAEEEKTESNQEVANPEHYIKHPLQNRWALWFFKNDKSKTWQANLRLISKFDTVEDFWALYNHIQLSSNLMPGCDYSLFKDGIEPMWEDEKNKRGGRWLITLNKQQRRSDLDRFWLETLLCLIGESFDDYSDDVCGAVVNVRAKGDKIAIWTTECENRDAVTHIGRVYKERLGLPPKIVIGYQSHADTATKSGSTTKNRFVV
Target sequence (Q04637 whole entry, looked up, the tested form may be a part): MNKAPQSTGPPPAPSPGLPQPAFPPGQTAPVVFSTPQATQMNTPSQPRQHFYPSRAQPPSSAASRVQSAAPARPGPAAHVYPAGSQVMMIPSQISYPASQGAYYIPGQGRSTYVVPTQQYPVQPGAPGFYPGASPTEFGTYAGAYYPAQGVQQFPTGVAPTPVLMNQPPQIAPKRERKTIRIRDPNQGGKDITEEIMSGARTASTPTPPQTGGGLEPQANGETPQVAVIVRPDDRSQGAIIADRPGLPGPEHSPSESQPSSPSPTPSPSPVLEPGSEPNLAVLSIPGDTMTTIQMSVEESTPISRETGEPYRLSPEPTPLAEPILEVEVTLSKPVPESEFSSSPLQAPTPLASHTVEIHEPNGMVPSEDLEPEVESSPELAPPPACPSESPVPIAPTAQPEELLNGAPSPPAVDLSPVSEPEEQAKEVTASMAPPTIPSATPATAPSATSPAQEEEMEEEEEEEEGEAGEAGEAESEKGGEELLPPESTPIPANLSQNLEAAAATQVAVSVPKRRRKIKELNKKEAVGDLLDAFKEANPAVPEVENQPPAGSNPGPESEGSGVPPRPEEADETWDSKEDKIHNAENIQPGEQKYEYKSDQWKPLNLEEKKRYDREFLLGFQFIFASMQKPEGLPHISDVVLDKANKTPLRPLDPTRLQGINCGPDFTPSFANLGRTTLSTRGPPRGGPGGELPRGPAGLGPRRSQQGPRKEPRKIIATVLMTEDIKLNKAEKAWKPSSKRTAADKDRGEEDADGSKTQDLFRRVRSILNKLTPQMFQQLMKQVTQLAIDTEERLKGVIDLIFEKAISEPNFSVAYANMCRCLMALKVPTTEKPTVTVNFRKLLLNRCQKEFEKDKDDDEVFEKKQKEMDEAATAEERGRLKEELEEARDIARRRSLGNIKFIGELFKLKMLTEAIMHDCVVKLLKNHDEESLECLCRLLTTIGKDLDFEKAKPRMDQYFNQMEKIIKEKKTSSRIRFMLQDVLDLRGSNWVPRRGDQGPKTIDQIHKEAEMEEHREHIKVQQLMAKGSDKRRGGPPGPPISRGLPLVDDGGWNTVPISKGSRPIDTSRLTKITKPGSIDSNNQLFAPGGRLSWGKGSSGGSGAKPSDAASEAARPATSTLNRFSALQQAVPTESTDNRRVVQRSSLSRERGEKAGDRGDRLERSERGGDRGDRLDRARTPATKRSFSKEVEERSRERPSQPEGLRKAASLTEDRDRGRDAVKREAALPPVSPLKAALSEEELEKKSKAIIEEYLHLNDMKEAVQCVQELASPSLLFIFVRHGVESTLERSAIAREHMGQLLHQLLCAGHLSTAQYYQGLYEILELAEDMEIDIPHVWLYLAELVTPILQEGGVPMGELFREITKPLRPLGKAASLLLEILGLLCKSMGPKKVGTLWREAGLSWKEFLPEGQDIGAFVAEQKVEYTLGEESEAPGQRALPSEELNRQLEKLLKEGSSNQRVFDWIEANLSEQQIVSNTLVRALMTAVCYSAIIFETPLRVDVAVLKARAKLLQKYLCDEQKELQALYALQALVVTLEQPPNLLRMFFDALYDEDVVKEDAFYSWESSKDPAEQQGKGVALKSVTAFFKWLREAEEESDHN
RBBP9 inh: human RBBP9 hydrolase inhibition | O75884 | recombinant RBBP9, FP-Rh probe fluorescence polarization | inhibition, % at 7.94 µM | 220,000 compounds, 0.2% hits | AID 1515;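 active = inhibition above the campaign mean of all tested compounds plus 3 SD, cut at about 14% in these data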;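 note: plate controls were DMSO wells with RBBP9 for no effect and wells lacking RBBP9 protein for full effect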
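System: RBBP9 protein / Buffer or medium: Tris/NaCl buffer pH 8.0 with 0.1% Pluronic / Probe or stimulus: Serine-hydrolase probe FP-Rh, 375 nM pre-mixing / Dosing: 7.94 µM single dose, 0.794% DMSO / Times: enzyme-compound preincubation 30 min, then probe labeling 45 min, 25 °C / Technique: fluorescence polarization (mP), excitation 525 nm, emission 598 nm / Replication: singlicate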
NCF1 inh: inhibitors of human p47phox binding; AID 1274; P14598; p47phox/p22phox peptide binding, fluorescence polarization, 2 h; 220,000 compounds, 0.53% hits; inhibition, % at 24.7 µM;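 note: 0% = p47phox with labelled peptide and 100% = labelled peptide alone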
Active calls of the source: *; . = no result given; ! = not active in a repeat; [ ] = another dose, or the depositor's remark.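 Rule for the calls, unless noted: active = inhibition above about 30% (limit read from the data); inactive = the rest.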

SMILES	EBV gp42 block	WT yeast gro inh	14-3-3 Bad PPI	eIF4E-4G inh	RBBP9 inh	NCF1 inh
Cc1ccc(-c2nc(N)sc2-c2ccc(C)cc2)cc1	-7.0	79.5*	-3.8	2.8	6.9	-6.5
Cc1ccc(NC(=O)COC(=O)c2ccc([N+](=O)[O-])s2)c(C)c1	-41.9	1.1	12.2	2.5	6.3	-13.6
Nc1cc(N)nc(SCC(=O)N2CCc3ccccc32)n1	-16.3	98.9*	-4.7	-7.5	8.6	-7.6
O=C(Nc1c2ccccc2nc2ccccc12)C(Cl)(Cl)Cl	8.2	33.3	79.5*[fluorescence artefact?]	-3.7	-3.5	17.4
O=C(Nc1ccncc1)c1ccc(F)cc1	-7.8	-7.1	-5.2	-5.6	7.9	-1.5
O=C(Nc1nnc(C23CC4CC(CC(C4)C2)C3)s1)c1ccc(N2C(=O)CCC2=O)cc1	-8.3	-1.5	14.6	61.5*[fluorescence artefact?]	-9.0	-9.7
CCCCOc1cc(C(=O)NCCN(CC)CC)c2ccccc2n1	-13.6	3.3	3.7	74.2*!	-0.1	-1.8
CC(C)c1nc(N2CCOCC2)c(C#N)c2c1CCCC2	17.2	74.4*	2.4	-4.1	-6.2	-16.2
Fc1ccccc1Nc1nc(NCc2ccco2)nc(N2CCOCC2)n1	-2.8	-4.7	-2.9	0.9	-5.7	9.6
CCc1nnc(NC(=O)c2cccc(C(=O)Nc3nnc(CC)s3)n2)s1	-12.4	63.1*	6.6	2.6	0.9	-10.3
CN(C(=O)/C(N=Nc1cccc(C(F)(F)F)c1)=C(\O)C(F)(F)F)c1ccccc1	1.7	70.2*	3.0	5.0	-5.8	-7.7
CO/N=C(\c1nonc1N)N1CCN(c2ccc(Cl)cc2[N+](=O)[O-])CC1	19.9	75.2*	7.0	-6.6	-0.5	2.4
Cc1ccc(NC2=C/C(=N\S(=O)(=O)c3cccs3)c3ccccc3C2=O)c(C)c1	5.2	95.9*	4.6	-3.4	8.7	-5.8
Fc1ccc(/C=N/NC2=Nc3cccc4cccc2c34)cc1	56.9*	14.8	-4.1	3.0	-4.9	-44.7
O=C(OCC1CC(c2ccccn2)=NO1)c1ccc(Br)cc1 (configuration not stated)	-10.3	-6.8	-3.7	42.5*	-11.2	-1.2
Cc1cccc(N2CCC(N=CN(C)C)=N2)c1	-23.1	17.9	-9.6	7.3	3.7	0.6
CC1CCCCC1n1c(=S)[nH]c2ccccc2c1=O (configuration not stated)	7.3	75.5*	0.3	-0.1	-5.5	-10.4
CC(=O)/C(C#N)=C1\NC(=O)C(Cc2cc(Cl)ccc2Cl)S1 (configuration not stated)	-21.9	.	2.3	2.1	-3.6	-12.6
CCOC(=O)C1(Cc2ccc(Cl)cc2)CCN(Cc2cnc(N)nc2)CC1	2.0	-0.5	-14.9	-0.7	-10.2	-15.7
Cc1cc(C)nc(NC(=NCCc2c[nH]c3ccccc23)NC(=O)C(C)(C)C)n1	8.8	.	-16.2	-0.1	-8.1	-1.8
O=C(N/N=C/c1ccc(OC(=O)c2cccs2)cc1)c1cccc(F)c1	5.6	-6.6	71.6*	-44.5	-2.4	-27.8
O=C(CCNC(=O)Cn1ccc2ccccc2c1=O)NCc1ccc(F)cc1Cl	-5.2	-18.8	-1.3	-3.2	0.9	-4.6
O=C(NNC(=S)NC1CCCCC1)c1ccc2c(c1)OCO2	0.4	-8.9	2.9	-2.2	3.2	-0.8
COc1cc(CNC(C)(C)CO)cc(Br)c1OCc1ccc(Cl)cc1	-3.7	41.4	7.0	13.3	-3.4	-17.4
CC1CN(c2cc(-c3ccccc3)c3ccccc3n2)CC(C)O1 (configuration not stated)	14.4	76.3*	10.2	9.9	6.6	-3.4
SMILES	EBV gp42 block	WT yeast gro inh	14-3-3 Bad PPI	eIF4E-4G inh	RBBP9 inh	NCF1 inh
CC1CCc2c(sc3nc(CSc4nnnn4C)[nH]c(=O)c23)C1 (configuration not stated)	-21.6	.	3.6	4.0	0.9	-9.1
CC(=O)/C=C/c1ccccc1O	3.4	11.2	2.1	1.4	-2.2	0.3
CCOC(=O)c1c(C)[nH]c(C(=O)OCC(=O)Nc2cc(Cl)ccc2OC)c1C	-15.6	85.4*	1.7	-30.0	-1.6	-11.6
COc1ccc(C(=O)/C=C/C(=O)N(CC(=O)NC2CCCCC2)Cc2ccc(F)cc2)c(O)c1	-3.1	54.2	3.6	2.0	2.5	33.2*
CCOc1cccc2cc(C(=O)NCCC3=CCCCC3)c(=O)oc12	-1.5	2.7	3.8	2.0	-4.2	-6.5
COc1ccc(NC(=O)N(CCc2ccccc2)Cc2cc3c(C)cc(C)cc3[nH]c2=O)cc1	58.6*	-8.2	-0.2	7.8	-1.1	-13.6
COc1ccc(Cn2c(-c3ccc(C)cc3)c[n+]3ccccc23)cc1	-9.6	59.7*	-3.0	-0.5	-3.2	-1.4
COc1ccccc1NC(=S)NCCc1ccc(Cl)cc1	-24.8	-1.3	1.1	3.7	-3.9	-21.9
O=C(c1csc(Nc2ccccc2Cl)n1)N1CCCC1	-16.4	69.2*	-1.9	20.6	-0.4	-0.9
CN(C)c1nc2ncn(Cc3ccccc3)c2c(=O)[nH]1	-12.1	.	-1.9	1.7	-4.6	-4.6
CCC(C(=O)O)N1C(=O)C2CCCCC2C1=O (configuration not stated)	-17.7	.	-4.2	0.9	-3.8	-2.5
CSC1=NSC2=NC(=O)/C(=C/c3coc4ccccc4c3=O)C(=N)N12	73.8*	4.1	24.0	1.5	-6.9	-60.0
N#Cc1cc(C(=O)c2cc(F)ccc2O)cn(-c2nccs2)c1=O	21.0	2.1	-1.3	6.0	-11.1	-52.5
O=C(c1ccc(F)cc1)C(C(=O)N1CCCCC1)n1ccccc1=O (configuration not stated)	-3.8	-6.4	-3.6	-1.0	-2.1	-8.5
CCC(CO)NCC#Cc1ccccc1 (configuration not stated)	1.9	-5.0	-3.8	-3.4	-6.5	-12.0
Cc1ccccc1NC(=S)N(Cc1cccs1)C1CCCCC1	3.2	67.1*	-12.7	-2.2	-5.4	1.1
CCOCC(=O)Nc1cc(C(F)(F)F)ccc1Oc1cccc(Br)c1	1.8	66.2*	12.9	6.0	-2.7	-4.3
N#CC(C(=O)c1ccccc1)=C1SCCS1	-9.6	.	-18.6	-0.6	0.0	-8.7
COc1ccc(OC)c(CNc2ccc(F)c(Cl)c2)c1	-5.9	15.5	79.4*	15.1	-10.9	-21.8
